Drawing on ChEMBL document CHEMBL1149538, “A high-throughput assay for O-GlcNAc transferase detects primary sequence preferences in peptide substrates” (Bioorg Med Chem Lett, 2007), this text covers Activity and Km for 4 molecules.

Where a SMILES comes first, the peptide text is derived from it.

Common to all, as to conditions: BL21-DE3
For series [1], the target named is T1, UDP-N-acetylglucosamine--peptide N-acetylglucosaminyltransferase 110 kDa subunit (Homo sapiens) (UniProt O15294).
T1 sequence (whole entry): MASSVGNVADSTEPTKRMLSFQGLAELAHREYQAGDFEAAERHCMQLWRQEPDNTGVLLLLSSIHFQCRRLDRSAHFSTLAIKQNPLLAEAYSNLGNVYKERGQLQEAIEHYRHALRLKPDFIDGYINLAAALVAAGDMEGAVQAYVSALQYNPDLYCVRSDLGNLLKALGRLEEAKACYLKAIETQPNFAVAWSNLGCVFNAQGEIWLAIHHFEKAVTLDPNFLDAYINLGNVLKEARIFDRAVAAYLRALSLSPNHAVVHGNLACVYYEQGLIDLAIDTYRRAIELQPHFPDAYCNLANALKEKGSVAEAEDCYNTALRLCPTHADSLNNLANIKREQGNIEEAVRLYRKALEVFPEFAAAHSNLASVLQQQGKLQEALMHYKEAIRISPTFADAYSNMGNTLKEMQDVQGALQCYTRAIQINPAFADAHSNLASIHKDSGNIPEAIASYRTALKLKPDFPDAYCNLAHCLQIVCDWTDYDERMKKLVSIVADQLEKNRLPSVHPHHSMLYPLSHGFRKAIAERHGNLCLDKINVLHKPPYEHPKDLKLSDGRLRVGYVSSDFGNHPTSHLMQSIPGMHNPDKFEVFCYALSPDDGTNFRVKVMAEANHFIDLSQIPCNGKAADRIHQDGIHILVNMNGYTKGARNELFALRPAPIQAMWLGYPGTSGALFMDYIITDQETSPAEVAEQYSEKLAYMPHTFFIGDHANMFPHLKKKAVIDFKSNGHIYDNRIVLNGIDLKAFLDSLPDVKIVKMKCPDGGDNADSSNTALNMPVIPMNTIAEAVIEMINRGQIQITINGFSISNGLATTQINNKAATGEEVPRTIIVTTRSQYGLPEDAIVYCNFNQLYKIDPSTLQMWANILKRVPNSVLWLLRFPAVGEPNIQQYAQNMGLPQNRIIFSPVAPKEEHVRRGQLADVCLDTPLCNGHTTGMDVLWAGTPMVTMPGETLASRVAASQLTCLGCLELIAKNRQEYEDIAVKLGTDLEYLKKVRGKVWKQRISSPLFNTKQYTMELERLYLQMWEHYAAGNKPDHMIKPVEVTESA
Nature of the series: Binding affinity to human OGT expressed in Escherichia coli […] cells assessed as alpha-FLAG-HRP activity relative to alpha-A-crystallin peptide by azido-ELISA. A digest of the protocol:
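Biotinylated peptides are reacted at saturating levels with Ni-column-purified human OGT from E. coli BL21(DE3), plus UDP-GlcNAz 62.5 μM, MgCl2 12.5 μM and β-mercaptoethanol 1 mM, for 4 h at 37 °C. Reactions are stopped with pH 4.5 sodium acetate and captured on NeutrAvidin. Product is tagged with phosphine-FLAG, detected by anti-FLAG-HRP/TMB at A450, normalized to the parent peptide after Ala-peptide background subtraction. Data are from 3 experiments, each in triplicate.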
Background: ELISA stands for enzyme-linked immunosorbent assay.

Substrate in series [2]: CC[C@H](C)[C@H](NC(=O)[C@H](C)N)C(=O)N1CCC[C@H]1C(=O)N[C@H](C(=O)N[C@@H](CO)C(=O)N[C@@H](CCCNC(=N)N)C(=O)N[C@@H](CCC(=O)O)C(=O)N[C@@H](CCC(=O)O)C(=O)N[C@@H](CCCCN)C(=O)O)C(C)C
Nature of the series: (§1) Binding affinity to human OGT expressed in Escherichia coli BL1 (DE3) cells by azido-ELISA. A digest of the protocol: (§2)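 Km is derived from the azido-ELISA using Ni-purified human OGT expressed in E. coli BL21(DE3), with UDP-GlcNAz as donor, MgCl2 and β-mercaptoethanol, incubated at 37 °C. Biotinylated peptide product is captured on NeutrAvidin, Staudinger-tagged with phosphine-FLAG (0.2 mM, 2 h, 37 °C), and quantified by anti-FLAG-HRP with TMB at 450 nm.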

Substrate in series [3]: CC[C@H](C)[C@H](NC(=O)[C@H](C)N)C(=O)N1CCC[C@H]1C(=O)N[C@H](C(=O)N[C@@H](CO)C(=O)N[C@@H](CCCNC(=N)N)C(=O)N[C@@H](C)C(=O)N[C@@H](CCC(=O)O)C(=O)N[C@@H](CCCCN)C(=O)O)C(C)C
Described as §1. The procedure, abridged: as §2

Substrate in series [4]: CC[C@H](C)[C@H](NC(=O)[C@H](C)N)C(=O)N1CCC[C@H]1C(=O)N[C@H](C(=O)N[C@@H](CO)C(=O)N[C@@H](CCCNC(=N)N)C(=O)N1CCC[C@H]1C(=O)N[C@@H](CCC(=O)O)C(=O)N[C@@H](CCCCN)C(=O)O)C(C)C
The description is as §1. The procedure, abridged:
as §2

For the molecule `CC[C@H](C)[C@H](N)C(=O)N[C@H](C(=O)N1CCC[C@H]1C(=O)N[C@H](C(=O)N[C@@H](CO)C(=O)N[C@@H](CCCNC(=N)N)C(=O)N[C@@H](CCC(=O)O)C(=O)N[C@@H](CCC(=O)O)C(=O)N[C@@H](CCCCN)C(=O)O)C(C)C)[C@@H](C)CC` (H-IIPVSREEK-OH), the Activity in series [1] came out at 1.6.

As for `CC[C@H](C)[C@H](NC(=O)[C@@H]1CCCN1)C(=O)N1CCC[C@H]1C(=O)N[C@H](C(=O)N[C@@H](CO)C(=O)N[C@@H](CCCNC(=N)N)C(=O)N[C@@H](CCC(=O)O)C(=O)N[C@@H](CCC(=O)O)C(=O)N[C@@H](CCCCN)C(=O)O)C(C)C` (H-PIPVSREEK-OH), in series [1], the Activity came out at 1.8.

For the molecule `CC[C@H](C)[C@H](NC(=O)[C@@H](N)CCCNC(=N)N)C(=O)N1CCC[C@H]1C(=O)N[C@H](C(=O)N[C@@H](CO)C(=O)N[C@@H](CCCNC(=N)N)C(=O)N[C@@H](CCC(=O)O)C(=O)N[C@@H](CCC(=O)O)C(=O)N[C@@H](CCCCN)C(=O)O)C(C)C` (H-RIPVSREEK-OH), in series [1], the Activity was determined as 2.

B1: UDP-N-acetylglucosamine--peptide N-acetylglucosaminyltransferase 110 kDa subunit (Homo sapiens), O15294 (protein)
chain: T1 sequence (whole entry)
Broadly, the Km is the concentration of substrate that gives half-maximal velocity. For the molecule B1, the Km is 8.7 µM in series [2], 0.5 µM in series [3] and 0.8 µM in series [4].
